Test results reported in ChEMBL document CHEMBL1121618, “Thymidine phosphorylase. Substrate specificity for 5-substituted 2'-deoxyuridines” (J Med Chem, 1980).

test: Ratio of Vmax to that of dThd (Vmax = 0.14)
Method in brief: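 Continuous UV assay of phosphorolysis by a dThd phosphorylase preparation. Initial rates were followed at each nucleoside's Δλmax, the wavelength of maximal nucleoside/base absorbance difference determined per substrate, and converted using Δεmax. Nucleoside was varied from 60–320 μM in 0.1 M potassium phosphate (pH 6.0) with limiting enzyme at 25.0 °C. Vmax was expressed relative to dThd in the same assay.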

Structure (SMILES) | Vmax
N#Cc1cn([C@H]2C[C@H](O)[C@@H](CO)O2)c(=O)[nH]c1=O | 0.74
C/C=C/c1cn([C@H]2C[C@H](O)[C@@H](CO)O2)c(=O)[nH]c1=O | 0.57
O=c1[nH]c(=O)n([C@H]2C[C@H](O)[C@@H](CO)O2)cc1F | 3.42
O=Cc1cn([C@H]2C[C@H](O)[C@@H](CO)O2)c(=O)[nH]c1=O | 1.46
CCc1cn([C@H]2C[C@H](O)[C@@H](CO)O2)c(=O)[nH]c1=O | 0.79
O=c1[nH]c(=O)n([C@H]2C[C@H](O)[C@@H](CO)O2)cc1Br | 3.51
O=c1ccn([C@H]2C[C@H](O)[C@@H](CO)O2)c(=O)[nH]1 | 0.88
O=c1[nH]c(=O)n([C@H]2C[C@H](O)[C@@H](CO)O2)cc1Cl | 4.2
O=c1[nH]c(=O)n([C@H]2C[C@H](O)[C@@H](CO)O2)cc1C(F)(F)F | 8.53
O=c1[nH]c(=O)n([C@H]2C[C@H](O)[C@@H](CO)O2)cc1CO | 0.6
O=c1[nH]c(=O)n([C@H]2C[C@H](O)[C@@H](CO)O2)cc1I | 3.85
C=CCc1cn([C@H]2C[C@H](O)[C@@H](CO)O2)c(=O)[nH]c1=O | 0.76
Cc1cn([C@H]2C[C@H](O)[C@@H](CO)O2)c(=O)[nH]c1=O | 1
